Key:
[1] = biological target: Matrix metalloproteinase-9 (Homo sapiens, UniProt P14780); experiment: Inhibition of recombinant human MMP9 (Phe107 to Pro449 residues) expressed in Escherichia coli using Ac-Pro-Leu-Gly-S-Leu-Leu-Gly-OEt as substrate after 1 hr measured at 1 min time interval for 30 mins by microplate photometric method
In short: (§1)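 Commercial MMP kits; compound preincubated with enzyme before chromogenic substrate was added. Reactions at 37 °C for 1 h, with at least six inhibitor concentrations in triplicate. Absorbance at 410 nm read every 1 min for 30 min. NNGH used as reference inhibitor. IC50 taken from semi-logarithmic dose-response plots.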

[2] = biological target: MMP-2/MMP-9 (Homo sapiens) (UniProt P08253+P14780); experiment: Selectivity ratio of IC50 for recombinant human MMP9 (Phe107 to Pro449 residues) expressed in Escherichia coli to IC50 for recombinant human MMP2 (Tyr110 to Asp452 residues)
A549 = experiment: Cytotoxicity against human A549 cells assessed as reduction in cell viability after 48 hrs by MTT assay; type: functional, cell-based; conditions: A549, 48 h
In short: (§2)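 A549, MDA-MB-231, K562, U937 and PBMC (PBMC from healthy donors) seeded at 1×10^3 cells/well and left 24 h, then exposed to compounds for 48 h at 37 °C, 5% CO2. Adherent lines were grown in DMEM, the others in RPMI-1640 with 10% heat-inactivated FBS. MTT read-out; viability expressed as % of untreated control. IC50 taken as the concentration giving 50% viability loss.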

K562 [3] = experiment: Cytotoxicity against human K562 cells assessed as reduction in cell viability after 48 hrs by MTT assay; type: functional, cell-based; conditions: K562, 48 h; in short: as §2
PBMC = experiment: Cytotoxicity against human PBMC assessed as reduction in cell viability after 48 hrs by MTT assay; type: cell-based; in short: as §2
Interstitial collagenase = biological target: T1, Interstitial collagenase (Homo sapiens, UniProt P03956); experiment: Inhibition of recombinant human MMP1 (Phe100 to Gln268 residues) using Ac-Pro-Leu-Gly-S-Leu-Leu-Gly-OEt as substrate after 1 hr measured at 1 min time interval for 30 mins by microplate photometric method; in short: as §1
T1 sequence (P03956 whole entry): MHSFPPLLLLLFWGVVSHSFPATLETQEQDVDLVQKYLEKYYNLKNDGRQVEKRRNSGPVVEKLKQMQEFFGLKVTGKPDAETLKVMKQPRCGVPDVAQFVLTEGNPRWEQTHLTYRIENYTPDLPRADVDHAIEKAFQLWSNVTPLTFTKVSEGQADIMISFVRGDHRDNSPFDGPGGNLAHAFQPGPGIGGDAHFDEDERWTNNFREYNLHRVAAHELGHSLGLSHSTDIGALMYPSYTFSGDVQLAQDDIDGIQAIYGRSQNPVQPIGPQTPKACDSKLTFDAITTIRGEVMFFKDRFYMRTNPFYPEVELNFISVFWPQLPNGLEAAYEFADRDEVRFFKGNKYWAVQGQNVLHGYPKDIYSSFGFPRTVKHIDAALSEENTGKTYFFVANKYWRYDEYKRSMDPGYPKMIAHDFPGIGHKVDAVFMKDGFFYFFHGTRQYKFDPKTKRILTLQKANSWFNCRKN

[4] = biological target: Macrophage metalloelastase (Homo sapiens, UniProt P39900); experiment: Inhibition of recombinant human MMP12 (Phe99 to Leu271 residues) expressed in Escherichia coli using Ac-Pro-Leu-Gly-S-Leu-Leu-Gly-OEt as substrate after 1 hr measured at 1 min time interval for 30 mins by microplate photometric method; in short: as §1
Macrophage metalloelastase, sequence (P39900 whole entry): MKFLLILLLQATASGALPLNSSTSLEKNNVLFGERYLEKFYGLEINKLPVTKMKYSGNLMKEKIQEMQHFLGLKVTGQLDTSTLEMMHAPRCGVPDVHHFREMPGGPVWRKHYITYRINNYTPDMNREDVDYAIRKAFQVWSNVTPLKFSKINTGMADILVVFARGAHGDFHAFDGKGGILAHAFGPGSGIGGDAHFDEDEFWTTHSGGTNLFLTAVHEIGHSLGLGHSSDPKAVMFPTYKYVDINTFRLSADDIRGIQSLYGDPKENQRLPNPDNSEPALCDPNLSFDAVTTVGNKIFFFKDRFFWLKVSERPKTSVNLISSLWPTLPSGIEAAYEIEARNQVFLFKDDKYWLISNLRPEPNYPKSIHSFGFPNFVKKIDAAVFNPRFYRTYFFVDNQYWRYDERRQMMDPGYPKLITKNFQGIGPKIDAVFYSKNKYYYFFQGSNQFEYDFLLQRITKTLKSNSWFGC

[5] = biological target: Matrix metalloproteinase-14 (Homo sapiens, UniProt P50281); experiment: Inhibition of recombinant human MMP14 (Tyr112 to Arg298 residues) expressed in Escherichia coli using Ac-Pro-Leu-Gly-S-Leu-Leu-Gly-OEt as substrate after 1 hr measured at 1 min time interval for 30 mins by microplate photometric method; in short: as §1
K562 [6] = experiment: Induction of apoptosis in human K562 cells assessed as necrotic cells at 5 uM after 48 hrs by Annexin V-FITC/propidium iodide staining based flow cytometry (reference value: 0%); type: functional
K562 [7] = experiment: Induction of apoptosis in human K562 cells assessed as early apoptotic cells at 10 uM after 48 hrs by Annexin V-FITC/propidium iodide staining based flow cytometry (reference value: 9.6%); type: functional
K562 [8] = experiment: Induction of apoptosis in human K562 cells assessed as late apoptotic cells at 10 uM after 48 hrs by Annexin V-FITC/propidium iodide staining based flow cytometry (reference value: 0.3%); type: functional
K562 [9] = experiment: Induction of apoptosis in human K562 cells assessed as necrotic cells at 10 uM after 48 hrs by Annexin V-FITC/propidium iodide staining based flow cytometry (reference value: 0%); type: functional
K562 [10] = experiment: Induction of apoptosis in human K562 cells assessed as increase in early apoptotic cells at 2.5 to 10 uM after 48 hrs by Annexin V-FITC/propidium iodide staining based flow cytometry relative to control; type: functional
K562 [11] = experiment: Cell cycle arrest in human K562 cells assessed as accumulation at G1-phase at 5 uM after 48 hrs by propidium iodide staining based flow cytometry (reference value: 27.5%); type: functional
K562 [12] = experiment: Cell cycle arrest in human K562 cells assessed as accumulation at sub-G1 phase at 10 uM after 48 hrs by propidium iodide staining based flow cytometry (reference value: 1%); type: functional
K562 [13] = experiment: Anti-invasive activity against human K562 cells at 5 uM after 24 hrs by CyQuantGR dye based fluorimetric QCM EC matrix assay relative to control; type: functional; conditions: K562, 24 h
In short: (§3)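 K562 cells (1X10^6 cells/ml) starved overnight in FBS-free medium, then placed in inserts in FBS-free medium with 5% BSA, with 5% FBS medium below as chemoattractant. Treated at 2.5, 5 and 10 μM in triplicate for 24 h alongside an untreated control. Invaded cells were detached, stained with CyQuantGR and read by fluorescence (ex 480/em 520 nm). Results given as % of control, mean ± SD.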

K562 [14] = experiment: Anti-invasive activity against human K562 cells at 10 uM after 24 hrs by CyQuantGR dye based fluorimetric QCM EC matrix assay relative to control; type: functional; conditions: K562, 24 h; in short: as §3
K562 [15] = experiment: Anti-invasive activity against human K562 cells after 24 hrs by CyQuantGR dye based fluorimetric QCM EC matrix assay; type: functional, cell-based; in short: as §3
K562 [16] = experiment: Cell cycle arrest in human K562 cells assessed as accumulation at G1-phase at 2.5 uM after 24 hrs by propidium iodide staining based flow cytometry (reference value: 27.5%)
K562 [17] = experiment: Cell cycle arrest in human K562 cells assessed as accumulation at sub-G1 phase at 2.5 uM after 24 hrs by propidium iodide staining based flow cytometry (reference value: 1%)
K562 [18] = experiment: Cell cycle arrest in human K562 cells assessed as accumulation at G1/S-phase at 10 uM after 24 hrs by propidium iodide staining based flow cytometry (reference value: 21.8%)
K562 [19] = experiment: Downregulation of MMP2 protein expression in human K562 cells assessed as MMP2 negative population at 5 uM after 48 hrs by FITC staining based flow cytometry (reference value: 1.6%)

Matrix metalloproteinase-9, sequence (P14780 whole entry): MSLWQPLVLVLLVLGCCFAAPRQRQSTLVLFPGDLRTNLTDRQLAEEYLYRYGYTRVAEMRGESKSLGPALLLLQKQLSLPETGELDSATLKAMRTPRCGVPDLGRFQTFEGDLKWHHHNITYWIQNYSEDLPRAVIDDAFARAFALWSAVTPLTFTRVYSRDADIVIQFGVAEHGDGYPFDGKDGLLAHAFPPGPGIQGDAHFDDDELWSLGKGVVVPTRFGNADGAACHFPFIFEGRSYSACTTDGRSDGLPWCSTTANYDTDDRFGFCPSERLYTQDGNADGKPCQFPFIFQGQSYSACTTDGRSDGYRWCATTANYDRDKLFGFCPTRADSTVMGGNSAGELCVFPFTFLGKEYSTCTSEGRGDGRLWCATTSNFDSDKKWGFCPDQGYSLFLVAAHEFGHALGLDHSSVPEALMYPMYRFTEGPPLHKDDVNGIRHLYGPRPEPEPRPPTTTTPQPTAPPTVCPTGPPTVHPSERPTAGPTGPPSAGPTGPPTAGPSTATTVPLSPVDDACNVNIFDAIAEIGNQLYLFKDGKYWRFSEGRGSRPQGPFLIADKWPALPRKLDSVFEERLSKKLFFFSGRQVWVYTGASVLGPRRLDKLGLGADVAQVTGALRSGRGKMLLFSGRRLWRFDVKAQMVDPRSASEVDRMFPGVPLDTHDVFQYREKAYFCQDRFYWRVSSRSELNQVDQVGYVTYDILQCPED

CCCCCNC(=O)CC[C@H](NS(=O)(=O)c1ccc([N+](=O)[O-])cc1)C(=O)O
IC50 [1]: 6.8 µM | Ratio IC50 [2]: 1.42 | IC50 (A549): 206 µM | IC50 (K562 [3]): 17.9 µM | IC50 (PBMC): > 1000 µM | IC50 (Interstitial collagenase): > 500 µM | IC50 [4]: 493 µM | IC50 [5]: 436 µM | Activity (K562 [6]): 0.1% | Activity (K562 [7]): 15.4% | Activity (K562 [8]): 10.3% | Activity (K562 [9]): 0.4% | fold change (FC) (K562 [10]): <=300 | Activity (K562 [11]): 33.4% | Activity (K562 [12]): 4.6% | inhibition at 5 µM (K562 [13]): 14.2% | inhibition at 10 µM (K562 [14]): 24.1% | Activity (K562 [15]): Dose-dependent effect | Activity (K562 [16]): 30.7% | Activity (K562 [17]): 1.4% | Activity (K562 [18]): 14% | Activity (K562 [19]): 81.1%
